Reference: ChEMBL document CHEMBL3865827, “A novel class of ethacrynic acid derivatives as promising drug-like potent generation of anticancer agents with established mechanism of action” (Eur J Med Chem, 2016)
The source made the active and inactive calls. No cut-off for these calls is given here.

Test system: HL-60
Test: Induction of apoptosis in human HL60 cells assessed as caspase 3/7 activation at 50 nM preincubated for 24 hrs after 180 mins by fluorescence assay
Assay type: functional, cell-based
How it was run: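 HL60 cells treated 24 h with EA (50 µM), derivatives (5 µM) or doxorubicin (50 nM, positive control), then caspase-3 activity assayed by fluorescence (ex 360, em 435 nm) at 0, 30, 60, 120 and 180 min. Rate from slope of linear phase, expressed as fold-activation over DMSO-treated HL60.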

SMILES: COc1cccc2c1C(=O)c1c(O)c3c(c(O)c1C2=O)C[C@@](O)(C(=O)CO)C[C@@H]3O[C@H]1C[C@H](N)[C@H](O)[C@H](C)O1
- Activity: Active
